ChEMBL document CHEMBL1124846, “Synthesis, antiproliferative, and antiviral activity of certain 4-substituted and 4,5-disubstituted 7-[(1,3-dihydroxy-2-propoxy)methyl]pyrrolo[2,3-d]pyrimidines” (J Med Chem, 1990)

Legend:
Human alphaherpesvirus 1 [1] = assay: Inhibition of herpes simplex virus (HSV-1) in yield reduction assay; assay type: functional, organism-based
Mus musculus [2] = assay: Compound was evaluated for percent mortality of mice inoculated with murine cytomegalovirus at a concentration of 5.6 mg/kg at 48 h; assay type: ADME, organism-based; parameters: dose 5.6 mg/kg; conditions: in vivo
Summary of the method: (§1)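 Three-week-old female Swiss Webster mice infected ip with 2×10^5 PFU MCMV Smith strain; groups of 15 given drug ip twice daily for 5 days, starting 6, 24 or 48 h after inoculation. Toxicity controls received drug without virus. Mortality followed daily for 21 days; final mortality compared with placebo by Fisher Exact Test.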

Mus musculus [3] = assay: Compound was evaluated for mean day of death at 16.7 mg/kg at 48 h; assay type: functional
Summary of the method: (§2)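 Three-week-old female Swiss Webster mice inoculated ip with 2×10^5 PFU MCMV Smith strain. Groups of 15 dosed ip twice daily for 5 days, starting 6, 24 or 48 h post-inoculation. Held 21 days with daily mortality checks. Final mortality and mean day of death (dying animals) computed. Mortality versus placebo by Fisher Exact Test, MDD by Mann–Whitney U-rank test.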

Mus musculus [4] = assay: Compound was evaluated for 15 mice treated ip twice daily for 5 days at a dose of 16.7 mg/kg at 6 hr followed (MCMV) virus inoculation; assay type: functional; conditions: route intraperitoneal; summary of the method: as §2
[5] = Inhibition of herpes simplex virus type 1(HSV-1) in human foreskin fibroblasts cell lines was determined by plaque assay; assay type: functional, cell-based; conditions: Fibroblast
Summary of the method: (§3)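 Plaque reduction used MCMV Smith in primary mouse embryo fibroblasts, HCMV AD169 in low-passage HFF, and HSV-1 E-377 and HSV-2 MS in MEF, rabbit kidney or HFF. IC50 was determined against untreated controls; two or more experiments.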

Mus musculus [6] = assay: Compound was evaluated for mean day of death at 1.9 mg/kg at 48 h; assay type: functional; summary of the method: as §2
Mus musculus [7] = assay: Compound was evaluated for mean day of death at 16.7 mg/kg at 24 h; assay type: functional; summary of the method: as §2
Mus musculus [8] = assay: Compound was evaluated for percent mortality of mice inoculated with murine cytomegalovirus at a concentration of 50 mg/kg; drug toxicity control; assay type: functional; summary of the method: as §1
[9] = Inhibition of herpes simplex virus type 1(HSV-1) in monkey kidney cell was determined by plaque assay; assay type: functional, cell-based; conditions: Cercopithecidae
Summary of the method: (§4)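 HSV-1 S-148 strain plaque reduction in BSC-1 monkey kidney monolayers, with about 100 PFU inoculum and compound dissolved in the overlay medium. IC50 came from linear regression of percent inhibition against log concentration, with a positive control in each set.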

Mus musculus [10] = assay: Compound was evaluated for 15 mice treated ip twice daily for 5 days at a dose of 1.9 mg/kg followed (MCMV) virus inoculation; assay type: functional; conditions: route intraperitoneal
Mus musculus [11] = assay: Compound was evaluated for percent mortality of mice inoculated with murine cytomegalovirus at a concentration of 5.6 mg/kg; drug toxicity control; assay type: functional; summary of the method: as §1
Mus musculus [12] = assay: Compound was evaluated for percent mortality of mice inoculated with murine cytomegalovirus at a concentration of 50 mg/kg at 6 h; assay type: ADME, organism-based; parameters: dose 50 mg/kg; conditions: in vivo; summary of the method: as §1
Mus musculus [13] = assay: Compound was evaluated for mean day of death at 16.7 mg/kg; drug toxicity control; assay type: functional
Summary of the method: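 Drug toxicity control: uninfected three-week-old female Swiss Webster mice, groups of 15, dosed ip twice daily for 5 days. Held 21 days with daily mortality checks. Final mortality and mean day of death for animals that died were calculated.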

Mus musculus [14] = species on record: Mus musculus; assay: Inhibition of herpes simplex virus […](HSV-2) in mouse embryo fibroblasts cell lines was determined by plaque assay; assay type: functional, organism-based; conditions: Fibroblast; summary of the method: as §3
Human betaherpesvirus 5 = assay: Inhibition of human cytomegalovirus (HCMV) in plaque reduction assay; assay type: functional, organism-based
Summary of the method: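 HCMV Towne strain (plaque-purified P0) plaque reduction in HFF monolayers in MEM(E) with 10% FBS. Inoculum held about 50 PFU, with compound dissolved in the overlay medium. IC50 came from linear regression of percent inhibition against log concentration, with ganciclovir or acyclovir positive controls in every set; two to five experiments.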

Mus musculus [15] = assay: Compound was evaluated for percent mortality of mice inoculated with murine cytomegalovirus at a concentration of 1.9 mg/kg at 24 h; assay type: organism-based; parameters: dose 1.9 mg/kg; conditions: in vivo; summary of the method: as §2
L1210 = assay: In vitro inhibition of L1210 cell growth to half of the control rate; assay type: functional, cell-based; conditions: Mus musculus
Summary of the method: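 Murine L1210 leukemia cells in static suspension culture in Fischer's medium with compound for 4 days. Growth rate is the ratio of control to treated population doubling time; where the rate changed, the final rate was used. IC50 is the concentration giving 50% of control growth rate; single-concentration value at 100 μM.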

Mus musculus [16] = assay: Compound was evaluated for percent mortality of mice inoculated with murine cytomegalovirus at a concentration of 16.7 mg/kg at 24 h; assay type: organism-based; parameters: dose 16.7 mg/kg; conditions: in vivo; summary of the method: as §2
Mus musculus [17] = assay: Compound was evaluated for percent mortality of mice inoculated with murine cytomegalovirus at a concentration of 5.6 mg/kg at 6 h; assay type: ADME, organism-based; parameters: dose 5.6 mg/kg; conditions: in vivo; summary of the method: as §1
Mus musculus [18] = assay: Compound was evaluated for 15 mice treated ip twice daily for 5 days at a dose of 50 mg/kg followed (MCMV) virus inoculation; assay type: functional; conditions: route intraperitoneal
Mus musculus [19] = assay: Compound was evaluated for 15 mice treated ip twice daily for 5 days at a dose of 5.6 mg/kg followed (MCMV) virus inoculation; assay type: functional; conditions: route intraperitoneal
Mus musculus [20] = assay: Compound was evaluated for percent mortality of mice inoculated with murine cytomegalovirus at a concentration of 16.7 mg/kg at 6 h; assay type: organism-based; parameters: dose 16.7 mg/kg; conditions: in vivo; summary of the method: as §2
Mus musculus [21] = assay: Compound was evaluated for percent mortality of mice inoculated with murine cytomegalovirus at a concentration of 50 mg/kg at 24 h; assay type: ADME, organism-based; parameters: dose 50 mg/kg; conditions: in vivo; summary of the method: as §1
[22] = Cytotoxicity of AD169 strain of HCMV in human foreskin fibroblasts cells; assay type: functional, cell-based; conditions: Fibroblast
Mus musculus [23] = assay: Compound was evaluated for 15 mice treated ip twice daily for 5 days at a dose of 50 mg/kg at 6 hr followed (MCMV) virus inoculation; assay type: functional; conditions: route intraperitoneal; summary of the method: as §2
Mus musculus [24] = assay: Compound was evaluated for 15 mice treated ip twice daily for 5 days at a dose of 5.6 mg/kg at 24 hr followed (MCMV) virus inoculation; assay type: functional; conditions: route intraperitoneal; summary of the method: as §2
[25] = Cytotoxicity of human simplex virus type 1 in monkey kidney cells; assay type: functional, cell-based; conditions: Cercopithecidae
Summary of the method: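 Visual cytotoxicity was scored in uninfected cells of the same host monolayers used for the plaque assays, on a 0 to 4+ scale at 35- and 60-fold magnification, at the time plaques were counted.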

Mus musculus [26] = assay: Compound was evaluated for percent mortality of mice inoculated with murine cytomegalovirus at a concentration of 1.9 mg/kg at 6 h; assay type: organism-based; parameters: dose 1.9 mg/kg; conditions: in vivo; summary of the method: as §2
Mus musculus [27] = assay: Compound was evaluated for 15 mice treated ip twice daily for 5 days at a dose of 1.9 mg/kg at 6 hr followed (MCMV) virus inoculation; assay type: functional; conditions: route intraperitoneal; summary of the method: as §2
Mus musculus [28] = species on record: Mus musculus; assay: Cytotoxicity of human simplex virus type 1 in mouse embryo fibroblasts cells; conditions: Fibroblast
Human alphaherpesvirus 1 [29] = assay: Inhibition of herpes simplex virus (HSV-1) in plaque reduction assay; assay type: functional, organism-based; summary of the method: as §4
Mus musculus [30] = assay: Compound was evaluated for percent mortality of mice inoculated with murine cytomegalovirus at a concentration of 16.7 mg/kg at 48 h; assay type: organism-based; parameters: dose 16.7 mg/kg; conditions: in vivo; summary of the method: as §2
Neoplastic cell line = assay: Compound was evaluated for cytotoxic activity against KB cells.; assay type: functional, cell-based; conditions: Homo sapiens
Summary of the method: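 KB cells grown in MEM(H) + 5% FBS. Compound effects measured on radiolabelled precursor incorporation into DNA, RNA and protein. IC50s from linear regression of percent inhibition vs log concentration. The three IC50s were averaged, with 2–5 experiments averaged. Runs rejected if the acyclovir/ganciclovir control deviated >1.5 SD from its mean.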

Mus musculus [31] = assay: Compound was evaluated for mean day of death at 5.6 mg/kg at 6 h; assay type: functional; summary of the method: as §2
Mus musculus [32] = assay: Compound was evaluated for 15 mice treated ip twice daily for 5 days at a dose of 5.6 mg/kg at 6 hr followed (MCMV) virus inoculation; assay type: functional; conditions: route intraperitoneal; summary of the method: as §2

Nc1ncnc2c1c(Br)cn2COC(CO)CO
IC90 (Human alphaherpesvirus 1 [1]): 17000 nM | Mortality (Mus musculus [2]): 40% | MDD (Mus musculus [3]): 8.4 | Activity (Mus musculus [4]): 9 | IC50 [5]: 200 nM | MDD (Mus musculus [6]): 4.8 | MDD (Mus musculus [7]): 7.1 | mortality at 50 mg/kg (Mus musculus [8]): 0% | IC50 [9]: 2000 nM | Activity (Mus musculus [10]): 0 | mortality at 5.6 mg/kg (Mus musculus [11]): 0% | Mortality (Mus musculus [12]): 60% | MDD (Mus musculus [13]): 5 | IC50 (Mus musculus [14]): 1900 nM | IC50 (Human betaherpesvirus 5): 1900 nM | IC50 (Human betaherpesvirus 5; Human betaherpesvirus 5): 1600 nM | Mortality (Mus musculus [15]): 60% | IC50 (L1210): 710 nM | Mortality (Mus musculus [16]): 80% | Mortality (Mus musculus [17]): 7% | Activity (Mus musculus [18]): 0 | Activity (Mus musculus [19]): 0 | Mortality (Mus musculus [20]): 60% | Mortality (Mus musculus [21]): 93% | IC50 [22]: > 158000 nM | Activity (Mus musculus [23]): 9 | Activity (Mus musculus [24]): 3 | IC50 [25]: > 100000 nM | Mortality (Mus musculus [26]): 33% | Activity (Mus musculus [27]): 5 | IC50 (Mus musculus [28]): > 158000 nM | IC50 (Human alphaherpesvirus 1 [29]): 2000 nM | Mortality (Mus musculus [30]): 87% | IC50 (Neoplastic cell line): > 100000 nM | MDD (Mus musculus [31]): 8 | Activity (Mus musculus [32]): 1
